For orientation: Emax means the greatest response seen or fitted, relative to the assay's reference.

Each structure is given as a SMILES string. Activity calls are given as the source filed them. The calls are words filed in the database; no cut-off is given here.

The record followed here is ChEMBL document CHEMBL2331121, “Design, synthesis, and pharmacological characterization of N- and O-substituted 5,6,7,8-tetrahydro-4H-isoxazolo[4,5-d]azepin-3-ol analogues: novel 5-HT(2A)/5-HT(2C) receptor agonists with pro-cognitive properties” (J Med Chem, 2013).

Test [1] addresses T1, 5-hydroxytryptamine receptor 2A (Homo sapiens, UniProt P28223). The test is described as follows: Agonist activity at human 5HT2A receptor expressed in HEK293 cells assessed as induction of intracellular calcium release measured for 90 secs by fluorescence assay. Format: functional, cell-based. (In general: Calcium flux is commonly read through the fluorescence of an indicator in the cells.)

The target in test [2] is T2, 5-hydroxytryptamine receptor 2C (Homo sapiens) (UniProt P28335).
T2 sequence (whole entry): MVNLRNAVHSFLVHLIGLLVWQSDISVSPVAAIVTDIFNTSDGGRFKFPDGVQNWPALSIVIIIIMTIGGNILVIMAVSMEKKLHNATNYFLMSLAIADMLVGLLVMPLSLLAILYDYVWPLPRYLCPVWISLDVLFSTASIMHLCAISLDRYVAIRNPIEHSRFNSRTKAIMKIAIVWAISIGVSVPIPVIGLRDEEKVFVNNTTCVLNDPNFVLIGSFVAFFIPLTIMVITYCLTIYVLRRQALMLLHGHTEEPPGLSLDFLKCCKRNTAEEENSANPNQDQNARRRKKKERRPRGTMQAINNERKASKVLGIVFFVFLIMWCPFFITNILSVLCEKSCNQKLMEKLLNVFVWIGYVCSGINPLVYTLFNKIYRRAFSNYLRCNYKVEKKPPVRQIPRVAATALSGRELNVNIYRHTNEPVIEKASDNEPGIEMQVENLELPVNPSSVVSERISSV
As to the kind of experiment: Agonist activity at human 5HT2C receptor expressed in HEK293 cells assessed as induction of intracellular calcium release at 100 to 1000 uM by fluorescence assay. In kind it is functional, cell-based. Summed up: (§1)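 Stable polyclonal h5-HT2A or h5-HT2C HEK293 cells plated on poly-D-lysine wells, loaded next day with Fluo-4/AM for 1 h at 37 °C. Buffer was HBSS with 20 mM HEPES, 1 mM CaCl₂, 1 mM MgCl₂, 2.5 mM probenecid, pH 7.4. Fluorescence read at 485/525 nm before and up to 90 s after agonist addition. Responses normalised to 5-HT on the same plate. Duplicate, 4−10 experiments.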

In test [3] the target is T1, 5-hydroxytryptamine receptor 2A. The test is described as follows: biochemical. Format: cell-based, tsA201.
For test [4], the target named is T3, 5-hydroxytryptamine receptor 2C (Homo sapiens, UniProt P28335).
T3 sequence (P28335 whole entry): T2 sequence (whole entry)
As to the kind of experiment: Displacement of [3H]mesulergine from human 5HT2C receptor expressed in tsA201 cell membranes after 1 hr by scintillation counting analysis. In general terms: In a radioligand displacement assay an active substance lowers the binding of a labelled ligand.

Test [5] concerns the target T1, 5-hydroxytryptamine receptor 2A. As to the kind of experiment: Antagonist activity at human 5HT2A receptor expressed in HEK293 cells assessed as inhibition of 5HT-induced intracellular calcium release at 1 mM measured for 90 secs by fluorescence assay. In kind it is functional, cell-based. The method in brief: (§2)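 Fluo-4/Ca²⁺ read-out in stable h5-HT2A or h5-HT2C HEK293 cells (HBSS/HEPES/probenecid buffer, pH 7.4). Antagonist was added after the dye-loading wash, then cells were challenged with an EC₇₅−EC₈₅ concentration of 5-HT. Emission at 525 nm was monitored up to 90 s after agonist addition. Duplicate, repeated in independent experiments.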

The target is the same in test [6]. As to the kind of experiment: Agonist activity at human 5HT2A receptor expressed in HEK293 cells assessed as induction of intracellular calcium release at 1 mM measured for 90 secs by fluorescence assay. Format: functional, cell-based. The method in brief: as §1
The target of test [7] is T4, 5-hydroxytryptamine receptor 2C (Rattus norvegicus) (UniProt P08909).
T4 sequence (whole entry): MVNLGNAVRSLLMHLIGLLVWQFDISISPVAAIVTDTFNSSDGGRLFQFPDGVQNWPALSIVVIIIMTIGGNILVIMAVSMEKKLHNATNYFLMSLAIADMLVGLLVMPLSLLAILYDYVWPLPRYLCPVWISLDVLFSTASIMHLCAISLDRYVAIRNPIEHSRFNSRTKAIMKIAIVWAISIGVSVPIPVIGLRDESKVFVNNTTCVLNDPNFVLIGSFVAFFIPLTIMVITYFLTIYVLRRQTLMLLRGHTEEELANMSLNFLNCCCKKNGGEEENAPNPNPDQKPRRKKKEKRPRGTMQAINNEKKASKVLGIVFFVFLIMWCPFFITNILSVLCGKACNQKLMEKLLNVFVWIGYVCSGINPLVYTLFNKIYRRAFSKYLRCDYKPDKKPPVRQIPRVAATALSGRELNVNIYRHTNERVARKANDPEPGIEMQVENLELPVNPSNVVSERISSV
The test is described as follows: Displacement of [125I]-N-(p-I-Bn)-THAZ from 5HT2C in rat cerebral cortex membrane at 300 uM after 1 hr by scintillation counting analysis. In kind it is cell membranes.

Test [8] deals with T1, 5-hydroxytryptamine receptor 2A. The test is described as follows: Agonist activity at human 5HT2A receptor expressed in HEK293 cells assessed as induction of intracellular calcium release by fluorescence assay relative to 5HT. Format: functional, cell-based. Summed up:
(§3)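 Stable polyclonal 5-HT2A or 5-HT2C HEK293 cells seeded on poly-D-lysine plates (6 × 10⁴ cells/well). Next day loaded with Fluo-4/AM for 1 h at 37 °C in HBSS/20 mM HEPES/1 mM CaCl₂/1 mM MgCl₂/2.5 mM probenecid, pH 7.4. Fluorescence (485 ex/525 em) recorded before and up to 90 s after agonist. Response relative to 5-HT on the same plate. Duplicate, at least three times.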

Test [9] deals with T3, 5-hydroxytryptamine receptor 2C. The test is described as follows: Agonist activity at human 5HT2C receptor expressed in HEK293 cells assessed as accumulation of IP1 incubated for 1 hr at 37 degC followed by 15 mins at RT by TR-FRET assay. Format: functional, cell-based. On the technique in general: In TR-FRET formats the signal depends on donor and acceptor labels being close together.

The target in test [10] is T2, 5-hydroxytryptamine receptor 2C (Homo sapiens). The test is described as follows: Agonist activity at human 5HT2C receptor expressed in HEK293 cells assessed as accumulation of IP1 incubated for 1 hr at 37 degC followed by 15 mins at RT by TR-FRET assay relative to 5HT. In kind it is functional, cell-based. Summed up:
(§4)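 Polyclonal HEK293 lines stably expressing human 5-HT2A (variant 1) or 5-HT2C (INI isoform), detached and suspended at 1 × 10⁷ cells/mL in HBSS with 20 mM HEPES, 1 mM CaCl₂, 1 mM MgCl₂, pH 7.4. Ligands in buffer with 40 mM LiCl. Incubated 1 h at 37 °C, then 15 min RT. IP1 read by HTRF 665/615 ratio. Triplicate, at least four times.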

The target in test [11] is T1, 5-hydroxytryptamine receptor 2A. The test is described as follows: Agonist activity at human 5HT2A receptor expressed in HEK293 cells assessed as accumulation of IP1 incubated for 1 hr at 37 degC followed by 15 mins at RT by TR-FRET assay relative to 5HT. Format: functional, cell-based. Summed up: as §4
The target of test [12] is T3, 5-hydroxytryptamine receptor 2C. The test is described as follows: Agonist activity at human 5HT2C receptor expressed in HEK293 cells assessed as induction of intracellular calcium release measured for 90 secs by fluorescence assay. In kind it is functional, cell-based.
The target in test [13] is T2, 5-hydroxytryptamine receptor 2C (Homo sapiens). The test is described as follows: Agonist activity at human 5HT2C receptor expressed in HEK293 cells assessed as induction of intracellular calcium release by fluorescence assay relative to 5HT. Format: functional, cell-based. The method in brief: as §3
Test [14] addresses T1, 5-hydroxytryptamine receptor 2A. As to the kind of experiment: Agonist activity at human 5HT2A receptor expressed in HEK293 cells assessed as accumulation of IP1 incubated for 1 hr at 37 degC followed by 15 mins at RT by TR-FRET assay. In kind it is functional, cell-based.
Test [15] has as its target T2, 5-hydroxytryptamine receptor 2C (Homo sapiens). As to the kind of experiment: Agonist activity at human 5HT2C receptor expressed in HEK293 cells assessed as induction of intracellular calcium release at 1 mM measured for 90 secs by fluorescence assay. Format: functional, cell-based. Summed up: as §1
The target is the same in test [16]. As to the kind of experiment: Antagonist activity at human 5HT2C receptor expressed in HEK293 cells assessed as inhibition of 5HT-induced intracellular calcium release at 1 mM measured for 90 secs by fluorescence assay. In kind it is functional, cell-based. The method in brief: as §2
The target is the same in test [17]. The test is described as follows: Agonist activity at human 5HT2C receptor expressed in HEK293 cells assessed as induction of intracellular calcium release up to 1000 uM measured up to 90 secs by fluorescence assay. Format: functional, cell-based. Summed up: as §3
Test [18] addresses T1, 5-hydroxytryptamine receptor 2A. The test is described as follows: Agonist activity at human 5HT2A receptor expressed in HEK293 cells assessed as induction of intracellular calcium release up to 1000 uM measured up to 90 secs by fluorescence assay. Format: functional, cell-based. Summed up: as §3
Test [19] has as its target T4, 5-hydroxytryptamine receptor 2C (Rattus norvegicus). As to the kind of experiment: Displacement of [125I]-N-(p-I-Bn)-THAZ from 5HT2C in rat cerebral cortex membrane up to 50 uM after 1 hr by scintillation counting analysis. Format: cell membranes.
For test [20] the target is unchanged. The test is described as follows: Displacement of [125I]-N-(p-I-Bn)-THAZ from 5HT2C receptor in rat hippocampal membrane after 1 hr by scintillation counting analysis. Format: cell membranes. The note with it: Hippocampus.
The target is the same in test [21]. As to the kind of experiment: Displacement of [125I]-N-(p-I-Bn)-THAZ from 5HT2C receptor in rat cerebellum membrane after 1 hr by scintillation counting analysis. In kind it is cell membranes.
The target is the same in test [22]. As to the kind of experiment: Displacement of [125I]-N-(p-I-Bn)-THAZ from 5HT2C receptor in rat midbrain membrane after 1 hr by scintillation counting analysis. In kind it is cell membranes.

T1 sequence (P28223 whole entry): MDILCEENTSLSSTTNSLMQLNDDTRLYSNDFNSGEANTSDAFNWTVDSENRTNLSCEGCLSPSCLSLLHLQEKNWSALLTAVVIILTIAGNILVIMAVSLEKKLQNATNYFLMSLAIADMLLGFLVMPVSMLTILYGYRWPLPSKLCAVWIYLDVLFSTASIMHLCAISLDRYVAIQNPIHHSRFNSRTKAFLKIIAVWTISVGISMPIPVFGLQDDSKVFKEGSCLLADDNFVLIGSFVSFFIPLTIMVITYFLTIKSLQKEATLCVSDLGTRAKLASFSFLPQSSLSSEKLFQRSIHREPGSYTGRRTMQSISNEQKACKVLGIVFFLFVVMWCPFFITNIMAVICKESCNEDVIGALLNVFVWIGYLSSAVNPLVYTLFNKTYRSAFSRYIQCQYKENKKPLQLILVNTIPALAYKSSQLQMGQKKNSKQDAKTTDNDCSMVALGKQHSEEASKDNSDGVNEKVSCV

Regarding `COc1noc2c1CCN(C)CC2`, the EC50 in [1] (hek293, read-out: EC50) was greater than 1000 µM; in test [1] (read-out: pEC50 (converted)) it was greater than 1000 µM. For the same molecule, the outcome in [2] was Active. The Ki is greater than 300 µM in [3] (read-out: Ki), greater than 316 µM in [3] (read-out: pKi (converted)) and greater than 300 µM in test [4]. Further, the result in [5] and in test [6] was inactive.
Turning to `NCCc1ccc(O)c(O)c1`, in [7], the outcome was inactive.
Take `Clc1cccc(COc2cncc(N3CCNCC3)n2)c1`: the EC50 in test [1] (read-out: EC50) worked out at 0.076 µM; in test [9] it was 0.0081 µM; in test [12] (read-out: EC50), 0.0019 µM; in test [14], 0.14 µM. Further, the Emax was determined as 88% in test [8], 109% in test [10], 90% in test [11] and 103% in test [13]. For the same molecule, the Ki in [3] (read-out: Ki) was found to be 0.081 µM; in test [4] it was 0.0093 µM.
For `CN1CCc2on(C)c(=O)c2CC1`, the EC50 was greater than 1000 µM in [1] (hek293, read-out: EC50); greater than 1000 µM in test [1] (read-out: pEC50 (converted)); greater than 1000 µM in test [12] (hek293, read-out: EC50); greater than 1000 µM in test [12] (read-out: pEC50 (converted)). Besides, the result in test [15], in test [16], in test [5] and in test [6] was inactive. For the same molecule, the Ki in test [3] (read-out: Ki) is greater than 300 µM; in test [3] (read-out: pKi (converted)), greater than 316 µM; in test [4], greater than 300 µM.
Take `COc1noc2c1CNCC2`: the result in [17] and in test [18] was Active.
For the molecule `O=C1Nc2cc(Cl)c(Cl)cc2N2CCNCC12` (configuration not stated), the EC50 is 0.012 µM in [1] (read-out: EC50) and 0.0073 µM in test [12] (read-out: EC50). The results for the Emax in test [8] and in test [13] were 110% and 95%, respectively.
Turning to `NCCCC(=O)O`, in test [7], the result was inactive.
`NC[C@H](O)c1ccc(O)c(O)c1`: the outcome in [7] was inactive.
As to `Cc1cc2c(cc1Cl)N(C(=O)Nc1ccc(Oc3cccnc3C)nc1)CC2`, the result in [19] was inactive.
Consider `CCCn1oc2c(c1=O)CCNCC2`, for which the result in [17] and in [18] was Active. Further, the Ki in test [3] (read-out: Ki) and in test [4] was 100 µM each time.
In the case of `CN1CCN2c3ccccc3Cc3ccccc3C2C1` (configuration not stated), the result in test [19], in test [20], in test [21] and in test [22] was inactive.
